Active and inactive are the calls of the source. The rule behind the calls is not given here.
Tests used:
P2Y purinoceptor 12 = P2Y purinoceptor 12 (Homo sapiens, UniProt Q9H244); assay: Displacement of [33P]2MeS-ADP from P2Y12 receptor (unknown origin) transfected in CHO cells after 30 mins by scintillation counting analysis; type: cell-based
Method in brief: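 P2Y12-expressing CHO cells (35 × 10³/sample) in PBS with 1 mM EDTA and 0.2% BSA are exposed to compound for 30 min. [³³P]2-MeS-ADP (0.16 nM) is then added for 15 min at 20 °C, in triplicate. Filtration separates free from bound ligand, followed by scintillation counting. Nonspecific binding uses 1 mM unlabeled ADP. IC50 comes from a four-parameter logistic fit with asymptotes fixed at 0 and 100. n = 2.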

[1] = Permeability across human Caco2 cells; type: ADME, cell-based; conditions: Caco-2, read-out: permeability
Method in brief: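 Permeation is measured across a Caco2 cell monolayer and reported in 10⁻⁷ cm·s⁻¹.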

[2] = Metabolic stability in human liver microsomes assessed as compound metabolism after 20 mins incubation in presence of 1 mM NADPH; type: ADME; conditions: liver microsomes, read-out: Drug metabolism
Method in brief: (§1)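 Hepatic microsomal fractions are incubated with compound for 20 min with 1 mM NADPH. Result is reported as % metabolized, i.e. 100 minus % unchanged compound.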

[3] = Metabolic stability in rat liver microsomes assessed as compound metabolism after 20 mins incubation in presence of 1 mM NADPH; type: ADME; conditions: liver microsomes, read-out: Drug metabolism; method in brief: as §1
Rattus norvegicus = assay: Ex vivo inhibition of platelet aggregation in Sprague-Dawley rat at 10 mg/kg, po after 2 hrs; type: functional; conditions: for inhibition in vivo at 10 mg/kg: Rattus norvegicus, Sprague-Dawley, po, 2 h
Method in brief: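 Male Sprague−Dawley rats (250−300 g), 6 per batch, are dosed by stomach tube at 10 mL/kg of a 1 mg/mL solution in 5% glucose water containing 5% Cremophor and 3% glycofurol. At 2 h, aortic blood is drawn into 3.8% citrate (1:9) under pentobarbital. PRP is prepared at 300g for 5 min. ADP aggregation is read as the 6-min absorbance AUC and expressed as % inhibition.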

P2Y purinoceptor 12, sequence (Q9H244 whole entry): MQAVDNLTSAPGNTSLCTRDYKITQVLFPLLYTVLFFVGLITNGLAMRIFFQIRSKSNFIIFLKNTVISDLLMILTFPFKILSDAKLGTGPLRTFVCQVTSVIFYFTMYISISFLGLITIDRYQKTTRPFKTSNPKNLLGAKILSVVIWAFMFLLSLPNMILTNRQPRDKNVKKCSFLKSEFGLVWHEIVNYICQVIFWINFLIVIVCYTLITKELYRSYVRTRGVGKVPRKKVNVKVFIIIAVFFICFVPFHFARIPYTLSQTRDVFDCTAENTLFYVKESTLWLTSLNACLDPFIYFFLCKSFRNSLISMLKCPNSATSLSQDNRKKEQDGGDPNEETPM

SMILES | IC50 (P2Y purinoceptor 12) [nM] | metabolised at 20 min [2] [%] | metabolised at 20 min [3] [%] | other results
CCCC(=O)c1cnn(-c2ccc(NC(=O)c3cn(CC(=O)O)c4cc(C)c(C)cc34)cc2)c1C | 5.1 | 4 | 2 | –
CCCC(=O)c1cnn(-c2ccc(NC(=O)c3cn(CC(=O)N4CCN(C)CC4)c4cc(F)c(Cl)cc34)cc2)c1C | 48 | 31 | 21 | Papp [1]: 1.1 ×10⁻⁶ cm/s; inhibition (Rattus norvegicus): inactive
CCC(=O)c1cnn(-c2ccc(NC(=O)c3cn(CC(=O)N4CCN(C)CC4)c4ccc(Cl)cc34)cc2)c1C | 336 | 32 | 25 | –
CCCC(=O)c1cnn(-c2ccc(NC(=O)c3cn(CC(=O)N4CCN(C)CC4)c4ccc(C(F)(F)F)cc34)cc2)c1C | 50 | 15 | 14 | Papp [1]: 0.9 ×10⁻⁶ cm/s; inhibition in vivo at 10 mg/kg (Rattus norvegicus): 26%
CCCC(=O)c1cnn(-c2ccc(NC(=O)c3cn(CC(=O)N4CCN(CCO)CC4)c4ccc(Cl)cc34)cc2)c1C | 11 | 14 | 6 | inhibition in vivo at 10 mg/kg (Rattus norvegicus): 22%
Cc1c(C(=O)CCC(F)(F)F)cnn1-c1ccc(NC(=O)c2cn(CC(=O)N3CCN(C)CC3)c3ccc(Cl)cc23)cc1 | 574 | 6 | 3 | –
CCCC(=O)c1cnn(-c2ccc(NC(=O)c3cn(CC(=O)N4CCCCC4CN4CCCC4)c4ccc(C)cc34)cc2)c1C (configuration not stated) | 100 | – | – | –
CC(=O)c1cnn(-c2ccc(NC(=O)c3cn(CC(=O)N4CCN(C)CC4)c4ccc(Cl)cc34)cc2)c1C | 143 | 40 | 47 | –
CCCC(=O)c1cnn(-c2ccc(N(C)C(=O)c3cn(CC(=O)O)c4ccc(C)cc34)cc2)c1C | 304 | – | – | –
CCOC(=O)c1c(C)nn(-c2ccc(NC(=O)Nc3ccccc3OCCCC(=O)O)cc2)c1C | 80 | – | – | –
CCCC(=O)c1cnn(-c2ccc(NC(=O)c3cn(CC(=O)N(C)CCNC)c4ccc(C)cc34)cc2)c1C | 94 | – | – | –
CCOC(=O)c1c(C)nn(-c2ccc(NC(=O)Nc3ccc(Cl)cc3)cc2)c1C | 1260 | – | – | –
CCCC(=O)c1cnn(-c2ccc(NC(=O)c3cn(CC(=O)N4CCN(C)CC4)c4cc(Cl)c(Cl)cc34)cc2)c1C | 99 | – | – | –
CCCC(=O)c1cnn(-c2ccc(NC(=O)c3cn(CC(=O)O)c4ccc(C)c(C)c34)cc2)c1C | 272 | – | – | –
CCCC(=O)c1cnn(-c2ccc(NC(=O)c3c(C)n(CC(=O)O)c4ccc(C)cc34)cc2)c1C | 84 | – | – | –
CCCC(=O)c1cnn(-c2ccc(NC(=O)n3cc(CCCC(=O)O)c4ccc(C)cc43)cc2)c1C | 47 | – | – | –
CCCC(=O)c1cnn(-c2ccc(NC(=O)c3cn(CC(=O)N4CCN(Cc5ccc(F)cc5)CC4)c4ccc(C)cc34)cc2)c1C | 12 | 63 | 27 | Papp [1]: 1.7 ×10⁻⁶ cm/s
CCOC(=O)c1c(C)nn(-c2ccc(C(=O)NCc3ccccc3OC)cc2)c1C | 1540 | – | – | –
CCCC(=O)c1cnn(-c2ccc(NC(=O)c3cn(CC(=O)N4CCN(CC(=O)N(C)C)CC4)c4ccc(Cl)cc34)cc2)c1C | 11 | 28 | 7 | inhibition (Rattus norvegicus): inactive

Now from value to compound, other results behind:

IC50 (P2Y purinoceptor 12) [nM] | metabolised at 20 min [2] [%] | metabolised at 20 min [3] [%] | SMILES | other results
27 | 65 | 45 | CCCC(=O)c1cnn(-c2ccc(NC(=O)c3cn(CC(=O)N4CCN(C)C(C)C4)c4ccc(C)cc34)cc2)c1C (configuration not stated) | Papp [1]: 5.5 ×10⁻⁶ cm/s
0.9 | 5 | 1 | CCCC(=O)c1cnn(-c2ccc(NC(=O)c3cn(CC(=O)O)c4ccc(C)cc34)cc2)c1C | –
20 | 53 | 32 | CCCC(=O)c1cnn(-c2ccc(NC(=O)c3cn(CC(=O)N4CCN(CCOC)CC4)c4ccc(C)cc34)cc2)c1C | Papp [1]: 7.4 ×10⁻⁶ cm/s
19 | 62 | 36 | CCCC(=O)c1cnn(-c2ccc(NC(=O)c3cn(CC(=O)N4CCN(CCF)CC4)c4ccc(C)cc34)cc2)c1C | Papp [1]: 8.2 ×10⁻⁶ cm/s
28 | – | – | CCCC(=O)c1cnn(-c2ccc(NC(=O)c3cn(CC(=O)N4CC(C)N(C)C(C)C4)c4ccc(C)cc34)cc2)c1C (configuration not stated) | –
47 | – | – | CCCC(=O)c1cnn(-c2ccc(NC(=O)c3cn(CC(=O)N(C)C4CCN(C)C4)c4ccc(C)cc34)cc2)c1C (configuration not stated) | –
111 | – | – | CCCC(=O)c1cnn(-c2ccc(NC(=O)c3cn(CC(=O)N4CCCCC4CN)c4ccc(C)cc34)cc2)c1C (configuration not stated) | –
115 | – | – | CCCC(=O)c1cnn(-c2ccc(NC(=O)c3cn(CC(=O)N4CCC(NC)CC4)c4ccc(C)cc34)cc2)c1C | –
65 | – | – | CCCC(=O)c1cnn(-c2ccc(NC(=O)c3cn(CC(=O)N4CCCC(NC)C4)c4ccc(C)cc34)cc2)c1C (configuration not stated) | –
15 | 61 | 25 | CCCC(=O)c1cnn(-c2ccc(NC(=O)c3cn(CC(=O)N4C[C@@H]5C[C@@H](O)CN5C[C@@H]4C)c4ccc(C)cc34)cc2)c1C | –
19 | 64 | 27 | CCCC(=O)c1cnn(-c2ccc(NC(=O)c3cn(CC(=O)N4CCN(CC(F)F)CC4)c4ccc(C)cc34)cc2)c1C | Papp [1]: 9.3 ×10⁻⁶ cm/s
76 | – | – | CCCC(=O)c1cnn(-c2ccc(NC(=O)c3cn(CC(=O)N4CCN(C)CC4)c4ccc(C#N)cc34)cc2)c1C | –
117 | – | – | CCCC(=O)c1cnn(-c2ccc(NC(=O)c3cn(CC(=O)N4CC5CCNC5C4)c4ccc(C)cc34)cc2)c1C (configuration not stated) | –
82 | – | – | CCCC(=O)c1cnn(-c2ccc(NC(=O)c3cn(CC(=O)N4CCN(C(C)C)CC4)c4ccc(C)cc34)cc2)c1C | inhibition in vivo at 10 mg/kg (Rattus norvegicus): 15%
41 | 16 | 17 | CCCC(=O)c1cnn(-c2ccc(NC(=O)c3cn(CC(=O)N4CCN(CCO)CC4)c4ccc(C)cc34)cc2)c1C | Papp [1]: 0.2 ×10⁻⁶ cm/s
71 | – | – | CCCC(=O)c1cnn(-c2ccc(NC(=O)c3cn(CC(=O)N4CCC(N)CC4)c4ccc(C)cc34)cc2)c1C | –
121 | – | – | CCCCN1CCN(C(=O)Cn2cc(C(=O)Nc3ccc(-n4ncc(C(=O)CCC)c4C)cc3)c3cc(C)ccc32)CC1 | –
95 | – | – | CCCC(=O)c1cnn(-c2ccc(NC(=O)c3cn(CC(=O)N4CCCN(C)CC4)c4ccc(C)cc34)cc2)c1C | –
26 | – | – | CCCC(=O)c1cnn(-c2ccc(NC(=O)c3cn(CC(=O)N4CCNCC4)c4ccc(C)cc34)cc2)c1C | –
194 | – | – | CCCC(=O)c1cnn(-c2ccc(NC(=O)c3cn(CC(=O)NCCN4CCCC4)c4ccc(C)cc34)cc2)c1C | –
87 | – | – | CCCC(=O)c1cnn(-c2ccc(NC(=O)c3cn(CC(=O)N4CCC(N(C)C)C4)c4ccc(C)cc34)cc2)c1C (configuration not stated) | –
66 | – | – | CCCC(=O)c1cnn(-c2ccc(NC(=O)c3cn(CC(=O)N4CCN(CC)CC4)c4ccc(C)cc34)cc2)c1C | –
106 | – | – | CCCC(=O)c1cnn(-c2ccc(NC(=O)c3cn(CC(=O)N4CC5CNCC5C4)c4ccc(C)cc34)cc2)c1C (configuration not stated) | –
22 | 68 | 63 | CCCC(=O)c1cnn(-c2ccc(NC(=O)c3cn(CC(=O)N4CCN(C)CC4)c4ccc(OC)cc34)cc2)c1C | –
73 | – | – | CCCC(=O)c1cnn(-c2ccc(NC(=O)c3cn(CC(=O)N4CCCC(N(C)C)C4)c4ccc(C)cc34)cc2)c1C (configuration not stated) | –
61 | – | – | CCCC(=O)c1cnn(-c2ccc(NC(=O)c3cn(CC(=O)N[C@H]4CCNC4)c4ccc(C)cc34)cc2)c1C | –
